Measured values reported in ChEMBL document CHEMBL1949539, “Synthesis and antikinetoplastid activity of a series of N,N'-substituted diamines” (Bioorg Med Chem Lett, 2012).

Columns and labels:
Leishmania donovani = assay: Antileishmanial activity against Leishmania donovani S1 promastigotes after 72 hrs by alamar blue assay; type: functional, organism-based; conditions: S1, 72 h
Trypanosoma cruzi = assay: Antitrypanosomal activity against Trypanosoma cruzi clone CL-Brener epimastigotes after 14 days by alamar blue assay; type: functional, organism-based; conditions: 336 h
[1] = Selectivity ratio of IC50 for african green monkey Vero cells to IC50 for Leishmania donovani S1 promastigotes; type: ADME, cell-based; conditions: Vero cells versus Leishmania donovani S1 promastigotes, read-out: Ratio IC50
Procedure, shortened: (§1)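 Selectivity index was calculated as the IC50 in Vero cells divided by the IC50 in the parasite.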

[2] = Selectivity ratio of IC50 for african green monkey Vero cells to IC50 for Trypanosoma brucei MITat 427 clone 221a trypomastigotes; type: ADME, cell-based; conditions: read-out: Ratio IC50; procedure, shortened: as §1
Vero [3] = assay: Cytotoxicity against african green monkey Vero cells at 4.76 ug/ml after 48 hrs by neutral red assay; type: cell-based; conditions: chlorocebus sabaeus
Trypanosoma brucei = assay: Antitrypanosomal activity against Trypanosoma brucei MITat 427 clone 221a trypomastigotes after 3 days by alamar blue assay; type: functional, organism-based; conditions: 72 h
Vero [4] = assay: Cytotoxicity against african green monkey Vero cells after 48 hrs by neutral red assay; type: cell-based; conditions: chlorocebus sabaeus
[5] = Selectivity ratio of IC50 for african green monkey Vero cells to IC50 for Trypanosoma cruzi clone CL-Brener epimastigotes; type: ADME, cell-based; conditions: read-out: Ratio IC50; procedure, shortened: as §1

Row | IC50 (Trypanosoma cruzi) [µM] | IC50 (Trypanosoma brucei) [µM] | Structure (SMILES) | IC50 (Leishmania donovani) [µM] | selectivity ratio [1] | selectivity ratio [2] | Activity (Vero [3]) | IC50 (Vero [4]) [µM] | selectivity ratio [5]
1 | > 10 | 6.45 | c1ccc(CNCCCNCc2ccccc2)cc1 | 11 | > 27 | > 3 | Non-toxic | – | –
2 | > 10 | 2.04 | COc1ccc(CNCCCNCc2ccc(OC)cc2)cc1 | 1.24 | > 12 | > 7 | Non-toxic | – | –
3 | > 10 | 0.22 | COc1ccc(CNCCCCCCNCc2ccc(OC)cc2)cc1 | 6.73 | 2 | 60 | – | 8.32 | –
4 | > 10 | 5.5 | COc1ccc(CNCCCCCCCCNCc2ccc(OC)cc2)cc1 | 1.56 | > 5 | > 2 | Non-toxic | – | –
5 | 2.3 | > 10 | COc1ccc(CNCCCCCCCCCCNCc2ccc(OC)cc2)cc1 | 1.45 | > 8 | – | Non-toxic | – | > 5
6 | > 10 | > 10 | COc1ccc(CNCCCNCc2ccc(OC)c(O)c2)cc1O | > 100 | – | – | Non-toxic | – | –
7 | > 10 | > 10 | COc1ccc(CNCCCCNCc2ccc(OC)c(O)c2)cc1O | > 100 | – | – | Non-toxic | – | –
8 | > 10 | > 10 | COc1ccc(CNCCCCCCNCc2ccc(OC)c(O)c2)cc1O | 43.8 | > 0.3 | – | Non-toxic | – | –
9 | > 10 | 5.5 | COc1ccc(CNCCCCCCCCNCc2ccc(OC)c(O)c2)cc1O | 44.4 | > 0.3 | > 2 | Non-toxic | – | –
10 | > 10 | 0.96 | COc1ccc(CNCCCCCCCCCCNCc2ccc(OC)c(O)c2)cc1O | 4.5 | > 2 | > 11 | Non-toxic | – | –
11 | 0.81 | 0.19 | COc1cc(CNCCCNCc2ccc(OCc3ccccc3)c(OC)c2)ccc1OCc1ccccc1 | 0.23 | 29 | 35 | – | 6.65 | 8
12 | 0.73 | 0.17 | COc1cc(CNCCCCNCc2ccc(OCc3ccccc3)c(OC)c2)ccc1OCc1ccccc1 | 0.24 | 37 | 52 | – | 2.7 | 12
13 | 0.74 | 0.19 | COc1cc(CNCCCCCCNCc2ccc(OCc3ccccc3)c(OC)c2)ccc1OCc1ccccc1 | 0.21 | > 40 | > 44 | Non-toxic | – | > 11
14 | 0.82 | 0.19 | COc1cc(CNCCCCCCCCNCc2ccc(OCc3ccccc3)c(OC)c2)ccc1OCc1ccccc1 | 0.22 | 21 | 24 | – | 2.7 | 6
15 | 0.8 | 0.11 | COc1cc(CNCCCCCCCCCCNCc2ccc(OCc3ccccc3)c(OC)c2)ccc1OCc1ccccc1 | 1.2 | > 6 | > 67 | Non-toxic | – | > 10
16 | > 10 | 3.2 | COc1ccc(CNCCCCNCc2ccc(OC)cc2)cc1 | 8.52 | > 2 | > 5 | Non-toxic | – | –
17 | – | – | C[C@@H]1[C@H](O)[C@@H](C)/C=C/C=C/C=C/C=C/C=C/C=C/C=C/[C@H](O[C@@H]2O[C@H](C)[C@@H](O)[C@H](N)[C@@H]2O)C[C@@H]2O[C@](O)(C[C@@H](O)C[C@@H](O)[C@H](O)CC[C@@H](O)C[C@@H](O)CC(=O)O[C@H]1C)C[C@H](O)[C@H]2C(=O)O [AMPHOTERICIN B] | 0.32 | – | – | – | – | –
18 | 2.1 | 1.7 | CC1CS(=O)(=O)CCN1/N=C/c1ccc([N+](=O)[O-])o1 (centres undefined) [NIFURTIMOX] | – | – | – | – | – | –
